Data published in ChEMBL document CHEMBL3739352, “Anticonvulsant activity, crystal structures, and preliminary safety evaluation of N-trans-cinnamoyl derivatives of selected (un)modified aminoalkanols” (Eur J Med Chem, 2016).
The source made the active and inactive calls. No cut-off for these calls is given here.

Columns and labels:
[1] = Lipophilicity of the compound using 65% methanol in water at 1 mg/ml by RT-TLC analysis; type: physicochemical; conditions: buffer
Method in brief: (§1)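 Reversed-phase TLC with a methanol–water mobile phase at the stated methanol content (v/v). Compounds were spotted from 1 mg/mL methanol solutions after 1 h chamber saturation and located under UV light. Rf was measured and RM = log(1/Rf − 1) calculated.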

[2] = Lipophilicity of the compound using 95% methanol in water at 1 mg/ml by RT-TLC analysis; type: physicochemical; conditions: buffer; method in brief: as §1
[3] = Lipophilicity of the compound at 1 mg/ml by RT-TLC analysis relative to 0% methanol; type: physicochemical; conditions: methanol/water
Method in brief: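 Reversed-phase TLC used methanol–water mobile phases of 95–65% methanol. Compounds were applied from 1 mg/mL methanol solutions after 1 h chamber saturation, with UV detection. RM = log(1/Rf − 1) was calculated at each methanol level and extrapolated linearly (RM = RM0 + bC) to 0% methanol to give RM0.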

[4] = test system: Mus musculus; assay: Anticonvulsant activity in albino Carworth Farms No.1 mouse assessed as protection against subcutaneous dosed pentetrazol-induced seizures at 100 mg/kg, ip after 4 hrs; type: functional, organism-based
Method in brief: (§2)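 Mouse i.p. screen in Carworth Farms No.1 albino mice at 30, 100 or 300 mg/kg in 0.5% methylcellulose. Testing was at 0.5 and 4 h after injection, by maximal electroshock or by subcutaneous pentetrazol challenge. Scoring was number protected / number used.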

[5] = test system: Mus musculus; assay: Anticonvulsant activity in albino Carworth Farms No.1 mouse assessed as protection against maximal electroshock-induced seizures at 30 mg/kg, ip after 0.5 hrs; type: functional, organism-based; method in brief: as §2
[6] = test system: Mus musculus; assay: Anticonvulsant activity in albino Carworth Farms No.1 mouse assessed as protection against maximal electroshock-induced seizures at 300 mg/kg, ip after 0.5 hrs; type: functional, organism-based; method in brief: as §2
[7] = Lipophilicity of the compound using 75% methanol in water at 1 mg/ml by RT-TLC analysis; type: physicochemical; conditions: buffer; method in brief: as §1
[8] = test system: Mus musculus; assay: Neurotoxicity in albino Carworth Farms No.1 mouse at 300 mg/kg, ip after 4 hrs by rotarod test; type: toxicity, organism-based; conditions: in vivo
Method in brief: (§3)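 Mice (albino Carworth Farms No.1) were dosed i.p. at 30, 100 or 300 mg/kg in 0.5% methylcellulose. They were tested 0.5 and 4 h later on a 1-inch knurled rod rotating at 6 rpm. Neurotoxicity was scored if a mouse could not stay on the rod for at least 1 min in each of three trials. Results are given as animals toxic/animals tested, with deaths noted.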

[9] = test system: Mus musculus; assay: Neurotoxicity in albino Carworth Farms No.1 mouse at 30 mg/kg, ip after 0.5 hrs by rotarod test; type: toxicity, organism-based; conditions: in vivo; method in brief: as §3
[10] = test system: Mus musculus; assay: Neurotoxicity in albino Carworth Farms No.1 mouse at 100 mg/kg, ip after 0.5 hrs by rotarod test; type: toxicity, organism-based; conditions: in vivo; method in brief: as §3
[11] = test system: Mus musculus; assay: Anticonvulsant activity in albino Carworth Farms No.1 mouse assessed as protection against subcutaneous dosed pentetrazol-induced seizures at 300 mg/kg, ip after 4 hrs; type: functional, organism-based; method in brief: as §2
[12] = Lipophilicity of the compound using 90% methanol in water at 1 mg/ml by RT-TLC analysis; type: physicochemical; conditions: buffer; method in brief: as §1
[13] = test system: Mus musculus; assay: Anticonvulsant activity in albino Carworth Farms No.1 mouse assessed as protection against maximal electroshock-induced seizures at 100 mg/kg, ip after 4 hrs; type: functional, organism-based; method in brief: as §2
[14] = test system: Mus musculus; assay: Anticonvulsant activity in albino Carworth Farms No.1 mouse assessed as protection against maximal electroshock-induced seizures at 100 mg/kg, ip after 0.5 hrs; type: functional, organism-based; method in brief: as §2
[15] = test system: Mus musculus; assay: Anticonvulsant activity in albino Carworth Farms No.1 mouse assessed as protection against subcutaneous dosed pentetrazol-induced seizures at 300 mg/kg, ip after 0.5 hrs; type: functional, organism-based; method in brief: as §2
[16] = test system: Mus musculus; assay: Neurotoxicity in albino Carworth Farms No.1 mouse at 30 mg/kg, ip after 4 hrs by rotarod test; type: toxicity, organism-based; conditions: in vivo; method in brief: as §3
[17] = test system: Mus musculus; assay: Neurotoxicity in albino Carworth Farms No.1 mouse at 300 mg/kg, ip after 0.5 hrs by rotarod test; type: toxicity, organism-based; conditions: in vivo; method in brief: as §3
[18] = test system: Mus musculus; assay: Anticonvulsant activity in albino Carworth Farms No.1 mouse assessed as protection against subcutaneous dosed pentetrazol-induced seizures at 30 mg/kg, ip after 0.5 hrs; type: functional, organism-based; method in brief: as §2
[19] = test system: Mus musculus; assay: Anticonvulsant activity in albino Carworth Farms No.1 mouse assessed as protection against subcutaneous dosed pentetrazol-induced seizures at 100 mg/kg, ip after 0.5 hrs; type: functional, organism-based; method in brief: as §2
[20] = Lipophilicity of the compound using 85% methanol in water at 1 mg/ml by RT-TLC analysis; type: physicochemical; conditions: buffer; method in brief: as §1
[21] = test system: Mus musculus; assay: Anticonvulsant activity in albino Carworth Farms No.1 mouse assessed as protection against maximal electroshock-induced seizures at 30 mg/kg, ip after 4 hrs; type: functional, organism-based; method in brief: as §2
[22] = test system: Mus musculus; assay: Anticonvulsant activity in albino Carworth Farms No.1 mouse assessed as protection against subcutaneous dosed pentetrazol-induced seizures at 30 mg/kg, ip after 4 hrs; type: functional, organism-based; method in brief: as §2
[23] = test system: Mus musculus; assay: Anticonvulsant activity in albino Carworth Farms No.1 mouse assessed as protection against maximal electroshock-induced seizures at 300 mg/kg, ip after 4 hrs; type: functional, organism-based; method in brief: as §2
[24] = test system: Mus musculus; assay: Neurotoxicity in albino Carworth Farms No.1 mouse at 100 mg/kg, ip after 4 hrs by rotarod test; type: toxicity, organism-based; conditions: in vivo; method in brief: as §3
[25] = test system: Rattus norvegicus; assay: Anticonvulsant activity in Sprague-Dawley rat assessed as protection against maximal electroshock-induced seizures at 30 mg/kg, po after 2 hrs; type: functional, organism-based
Method in brief: (§4)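 Sprague-Dawley rats were given 30 mg/kg p.o. in 0.5% methylcellulose. Maximal electroshock was applied at 0.25, 0.5, 1.0, 2.0 and 4 h after dosing. Results are reported as number of rats protected / number tested.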

[26] = test system: Rattus norvegicus; assay: Neurotoxicity in Sprague-Dawley rat at 30 mg/kg, po after 4 hrs; type: toxicity, organism-based; conditions: in vivo
Method in brief: (§5)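 Sprague-Dawley rats were given 30 mg/kg orally in 0.5% methylcellulose. Neurotoxicity was checked at 0.25, 0.5, 1.0, 2.0 and 4 h after dosing. Results are given as number of rats showing neurotoxicity/number tested.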

[27] = test system: Rattus norvegicus; assay: Anticonvulsant activity in Sprague-Dawley rat assessed as protection against maximal electroshock-induced seizures at 30 mg/kg, po after 4 hrs; type: functional, organism-based; method in brief: as §4
[28] = test system: Rattus norvegicus; assay: Neurotoxicity in Sprague-Dawley rat at 30 mg/kg, po after 0.25 hrs; type: toxicity, organism-based; conditions: in vivo; method in brief: as §5
[29] = test system: Rattus norvegicus; assay: Anticonvulsant activity in Sprague-Dawley rat assessed as protection against maximal electroshock-induced seizures at 30 mg/kg, po after 0.25 hrs; type: functional, organism-based; method in brief: as §4
[30] = test system: Rattus norvegicus; assay: Neurotoxicity in Sprague-Dawley rat at 30 mg/kg, po after 0.5 hrs; type: toxicity, organism-based; conditions: in vivo; method in brief: as §5
[31] = test system: Rattus norvegicus; assay: Neurotoxicity in Sprague-Dawley rat at 30 mg/kg, po after 1 hr; type: toxicity, organism-based; conditions: in vivo; method in brief: as §5
[32] = test system: Rattus norvegicus; assay: Neurotoxicity in Sprague-Dawley rat at 30 mg/kg, po after 2 hrs; type: toxicity, organism-based; conditions: in vivo; method in brief: as §5
[33] = test system: Rattus norvegicus; assay: Anticonvulsant activity in Sprague-Dawley rat assessed as protection against maximal electroshock-induced seizures at 30 mg/kg, po after 0.5 hrs; type: functional, organism-based; method in brief: as §4
[34] = test system: Rattus norvegicus; assay: Anticonvulsant activity in Sprague-Dawley rat assessed as protection against maximal electroshock-induced seizures at 30 mg/kg, po after 1 hr; type: functional, organism-based; method in brief: as §4

Rm [1] | Rm [2] | Rm [3] | Rm [7] | Rm [12] | Rm [20] | Structure (SMILES) | Activity [4] | Activity [5] | Activity [6] | Activity [8] | Activity [9] | Activity [10] | Activity [11] | Activity [13] | Activity [14] | Activity [15] | Activity [16] | Activity [17] | Activity [18] | Activity [19] | other results
0.19 | -0.69 | 1.983 | -0.18 | -0.52 | -0.27 | O=C(/C=C/c1ccccc1)NCCCCCO | inactive | inactive | inactive | Non-toxic | Non-toxic | Non-toxic | inactive | inactive | inactive | inactive | Non-toxic | Non-toxic | inactive | inactive | Activity [21]: inactive; Activity [22]: inactive; Activity [23]: inactive; Activity [24]: Non-toxic
0.58 | -0.52 | 2.742 | 0.05 | -0.31 | -0.03 | COC(=O)C(NC(=O)/C=C/c1ccccc1)C(C)C (racemic) | inactive | inactive | Active | Non-toxic | Non-toxic | Non-toxic | inactive | inactive | inactive | inactive | Non-toxic | Non-toxic | inactive | inactive | Activity [21]: inactive; Activity [22]: inactive; Activity [23]: inactive; Activity [24]: Non-toxic
0.19 | -0.58 | 1.88 | -0.07 | -0.48 | -0.21 | CC(=O)OCC(C)NC(=O)/C=C/c1ccccc1 (racemic) | inactive | inactive | Active | Non-toxic | Non-toxic | Non-toxic | inactive | inactive | Active | inactive | Non-toxic | Non-toxic | inactive | inactive | Activity [25]: inactive; Activity [26]: Non-toxic; Activity [27]: inactive; Activity [28]: Non-toxic; Activity [29]: inactive; Activity [30]: Non-toxic; Activity [31]: Non-toxic; Activity [32]: Non-toxic; Activity [33]: inactive; Activity [21]: inactive; Activity [22]: inactive; Activity [23]: inactive; Activity [24]: Non-toxic; Activity [34]: inactive
0.25 | -0.58 | 2.003 | -0.1 | -0.48 | -0.19 | CC(=O)OC(C)CNC(=O)/C=C/c1ccccc1 (racemic) | inactive | inactive | Active | Non-toxic | Non-toxic | Non-toxic | inactive | inactive | inactive | Active | Non-toxic | Non-toxic | inactive | inactive | Activity [25]: inactive; Activity [26]: Non-toxic; Activity [27]: inactive; Activity [28]: Non-toxic; Activity [29]: inactive; Activity [30]: Non-toxic; Activity [31]: Non-toxic; Activity [32]: Non-toxic; Activity [33]: inactive; Activity [21]: inactive; Activity [22]: inactive; Activity [23]: Active; Activity [24]: Non-toxic; Activity [34]: inactive
